In ChEMBL document CHEMBL1154676, “Synthetic mRNA splicing modulator compounds with in vivo antitumor activity” (J Med Chem, 2009):

Experiments:
SF-539 = assay: Growth inhibition of human SF539 cells by sulforhodamine B assay; format: functional
[1] = Cytotoxicity against human NB-EBc1 cells after 72 hrs by XTT assay; format: functional, cell-based; conditions: NB-EBc1, 72 h
Summary of the method: (§1)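 Cells grown at 37 °C, 5% CO2; HFF in DMEM with 10% FBS, PrEC in prostate epithelial growth medium. Adherent lines seeded overnight, suspension lines same day; compounds diluted from DMSO stocks into media at various final concentrations, 72 h exposure. XTT reagent added 4 h, absorbance 490 nm (reference 690 nm). Growth as % of vehicle; IC50 from sigmoidal dose-response fit; mean ± SEM, three independent experiments.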

[2] = Cytotoxicity against human BT-3 cells after 72 hrs by XTT assay; format: functional, cell-based; conditions: BT-3, 72 h; summary of the method: as §1
A498 = assay: Growth inhibition of human A498 cells by sulforhodamine B assay; format: functional
WiDr = assay: Cytotoxicity against human WiDr cells after 72 hrs by XTT assay; format: functional, cell-based; summary of the method: as §1
Ramos = assay: Cytotoxicity against human Ramos cells after 72 hrs by XTT assay; format: functional, cell-based; summary of the method: as §1
[3] = Cytotoxicity against HFF/tert2 after 72 hrs by XTT assay; set-up: species or system Homo sapiens; summary of the method: as §1
Mus musculus [4] = assay: Toxicity in NOD/SCID mouse assessed as change in alkaline phosphatase level at 5 to 50 mg/kg, iv and po for 5 days; format: organism-based; set-up: dose 5-50 mg/kg, route oral; conditions: in vivo, 120 h
Mus musculus [5] = assay: Toxicity in NOD/SCID mouse assessed as calcium level at 5 to 50 mg/kg, iv and po for 5 days; format: organism-based; set-up: dose 5-50 mg/kg, route oral; conditions: in vivo, 120 h
COLO 205 = assay: Growth inhibition of human COLO205 cells by sulforhodamine B assay; format: functional
[6] = Cytotoxicity against human NB1643 cells after 72 hrs by XTT assay; format: functional, cell-based; conditions: NB-1643, 72 h; summary of the method: as §1
K562 = assay: Growth inhibition of human K562 cells by sulforhodamine B assay; format: functional
Mus musculus [7] = assay: Toxicity in NOD/SCID mouse assessed as weight loss at 5 to 50 mg/kg, iv and po for 5 days after 1 week; format: organism-based; set-up: dose 5-50 mg/kg, route oral; conditions: in vivo, 168 h
NCI-H23 = assay: Growth inhibition of human NCI-H23 cells by sulforhodamine B assay; format: functional
HT-29 = assay: Growth inhibition of human HT-29 cells by sulforhodamine B assay; format: functional
SK-MEL-2 [8] = assay: Cytotoxicity against human SK-MEL-2 cells after 72 hrs by XTT assay; format: functional, cell-based; conditions: SK-MEL-2, 72 h; summary of the method: as §1
LOX IMVI = assay: Growth inhibition of human LOXIMVI cells by sulforhodamine B assay; format: functional
SF-268 = assay: Growth inhibition of human SF268 cells by sulforhodamine B assay; format: functional
MIA PaCa-2 = assay: Cytotoxicity against human MIAPaCa2 cells after 72 hrs by XTT assay; format: functional, cell-based; conditions: MIA PaCa-2, 72 h; summary of the method: as §1
Mus musculus [9] = assay: Toxicity in NOD/SCID mouse assessed as glucose at 5 to 50 mg/kg, […] for 5 days; format: organism-based; set-up: dose 5-50 mg/kg; conditions: in vivo, po, 120 h
Mus musculus [10] = assay: Toxicity in NOD/SCID mouse assessed as thrombocytopenia at 5 to 50 mg/kg, iv and po for 5 days; format: organism-based; set-up: dose 5-50 mg/kg, route oral; conditions: in vivo, 120 h
PC-3 = assay: Cytotoxicity against human PC3 cells after 72 hrs by XTT assay; format: functional, cell-based; conditions: PC-3, 72 h; summary of the method: as §1
[11] = Cytotoxicity against human SJ-GBM2 cells after 72 hrs by XTT assay; format: functional, cell-based; summary of the method: as §1
RXF 393 = assay: Growth inhibition of human RXF393 cells by sulforhodamine B assay; format: functional
Mus musculus [12] = assay: Toxicity in NOD/SCID mouse transplanted with human JeKo1 cells assessed as fatalities at 5 to 50 mg/kg, iv and po for 5 days; format: organism-based; set-up: dose 5-50 mg/kg, route oral; conditions: in vivo, 120 h
[13] = Cytotoxicity against human Rh41 cells after 72 hrs by XTT assay; format: functional, cell-based; conditions: Rh41, 72 h; summary of the method: as §1
OVCAR-3 = assay: Growth inhibition of human OVCAR-3 cells by sulforhodamine B assay; format: functional
Mus musculus [14] = assay: Toxicity in NOD/SCID mouse assessed as blood urea nitrogen level at 5 to 50 mg/kg, iv and po for 5 days; format: organism-based; set-up: dose 5-50 mg/kg, route oral; conditions: in vivo, 120 h
SK-MEL-2 [15] = assay: Growth inhibition of human SK-MEL-2 cells by sulforhodamine B assay; format: functional
NCI-H522 = assay: Growth inhibition of human NCI-H522 cells by sulforhodamine B assay; format: functional
MOLT-4 [16] = assay: Growth inhibition of human MOLT4 cells by sulforhodamine B assay; format: functional
Mus musculus [17] = assay: Toxicity in NOD/SCID mouse assessed as amylase level at 5 to 50 mg/kg, iv and po for 5 days; format: organism-based; set-up: dose 5-50 mg/kg, route oral; conditions: in vivo, 120 h
SN12C = assay: Growth inhibition of human SN12C cells by sulforhodamine B assay; format: functional
OVCAR-4 = assay: Growth inhibition of human OVCAR4 cells by sulforhodamine B assay; format: functional
MOLT-4 [18] = assay: Cytotoxicity against human MOLT4 cells after 72 hrs by XTT assay; format: functional, cell-based; conditions: MOLT-4, 72 h; summary of the method: as §1
OVCAR-8 = assay: Growth inhibition of human OVCAR8 cells by sulforhodamine B assay; format: functional
CCRF-CEM = assay: Growth inhibition of human CCRF-CEM cells by sulforhodamine B assay; format: functional
Mus musculus [19] = assay: Toxicity in NOD/SCID mouse assessed as total necropsies at 5 to 50 mg/kg, […] for 5 days; format: organism-based; set-up: dose 5-50 mg/kg; conditions: in vivo, po, 120 h
HOP-62 = assay: Growth inhibition of human HOP62 cells by sulforhodamine B assay; format: functional
HFF = assay: Cytotoxicity against HFF cells after 72 hrs by XTT assay; format: cell-based; conditions: Homo sapiens; summary of the method: as §1
Mus musculus [20] = assay: Toxicity in NOD/SCID mouse assessed as globulin level at 5 to 50 mg/kg, […] for 5 days; format: organism-based; set-up: dose 5-50 mg/kg; conditions: in vivo, po, 120 h
Mus musculus [21] = assay: Toxicity in NOD/SCID mouse assessed as potassium level at 5 to 50 mg/kg, […]; format: organism-based; set-up: dose 5-50 mg/kg, route oral; conditions: in vivo, po, 120 h
[22] = read-out: Log10GI50 (converted)
[23] = read-out: Log10LC50 (converted)

CC(/C=C/[C@@H]1C[C@]2(CO2)CC(C)(C)O1)=C\C[C@H]1CC[C@@H](NC(=O)/C=C\[C@H](C)OC(=O)C(C)C)CC1
GI50 (SF-539; [22]): 372 nM | CC50 (SF-539; [23]): > 100000 nM | TGI (SF-539; read-out: Log10TGI (converted)): 18600 nM | IC50 [1]: 660 nM | IC50 [2]: 4410 nM | GI50 (A498; [22]): 3390 nM | CC50 (A498; [23]): > 100000 nM | TGI (A498; read-out: Log10TGI (converted)): 74100 nM | IC50 (WiDr): 910 nM | IC50 (Ramos): 80 nM | IC50 [3]: 9690 nM | Activity (Mus musculus [4]): Non-toxic | Activity (Mus musculus [5]): Non-toxic | GI50 (COLO 205; [22]): 263 nM | CC50 (COLO 205; [23]): > 100000 nM | TGI (COLO 205; read-out: Log10TGI (converted)): 1120 nM | IC50 [6]: 230 nM | GI50 (K562; [22]): 45.7 nM | CC50 (K562; [23]): > 100000 nM | TGI (K562; read-out: Log10TGI (converted)): > 100000 nM | Activity (Mus musculus [7]): Non-toxic | GI50 (NCI-H23; [22]): 537 nM | CC50 (NCI-H23; [23]): > 100000 nM | TGI (NCI-H23; read-out: Log10TGI (converted)): 33900 nM | GI50 (HT-29; [22]): 191 nM | CC50 (HT-29; [23]): > 100000 nM | TGI (HT-29; read-out: Log10TGI (converted)): 10000 nM | IC50 (SK-MEL-2 [8]): 290 nM | GI50 (LOX IMVI; [22]): 79.4 nM | CC50 (LOX IMVI; [23]): 55000 nM | GI50 (SF-268; [22]): 263 nM | CC50 (SF-268; [23]): > 100000 nM | TGI (SF-268; read-out: Log10TGI (converted)): > 100000 nM | IC50 (MIA PaCa-2): 1200 nM | Activity (Mus musculus [9]): Non-toxic | Activity (Mus musculus [10]): Non-toxic | IC50 (PC-3): 2200 nM | IC50 [11]: 900 nM | GI50 (RXF 393; [22]): 229 nM | CC50 (RXF 393; [23]): > 100000 nM | TGI (RXF 393; read-out: Log10TGI (converted)): 1820 nM | Activity (Mus musculus [12]): Non-toxic | IC50 [13]: 550 nM | GI50 (OVCAR-3; [22]): 229 nM | CC50 (OVCAR-3; [23]): > 100000 nM | TGI (OVCAR-3; read-out: Log10TGI (converted)): 3470 nM | Activity (Mus musculus [14]): Non-toxic | GI50 (SK-MEL-2 [15]; [22]): 257 nM | CC50 (SK-MEL-2 [15]; [23]): > 100000 nM | TGI (SK-MEL-2 [15]; read-out: Log10TGI (converted)): 3550 nM | GI50 (NCI-H522; [22]): 316 nM | CC50 (NCI-H522; [23]): 5370 nM | TGI (NCI-H522; read-out: Log10TGI (converted)): > 100000 nM | GI50 (MOLT-4 [16]; [22]): 47.9 nM | CC50 (MOLT-4 [16]; [23]): > 100000 nM | TGI (MOLT-4 [16]; read-out: Log10TGI (converted)): 5620 nM | Activity (Mus musculus [17]): Non-toxic | GI50 (SN12C; [22]): 1230 nM | CC50 (SN12C; [23]): > 100000 nM | TGI (SN12C; read-out: Log10TGI (converted)): > 100000 nM | GI50 (OVCAR-4; [22]): 1510 nM | CC50 (OVCAR-4; [23]): > 100000 nM | TGI (OVCAR-4; read-out: Log10TGI (converted)): > 100000 nM | IC50 (MOLT-4 [18]): 80 nM | GI50 (OVCAR-8; [22]): 240 nM | CC50 (OVCAR-8; [23]): > 100000 nM | TGI (OVCAR-8; read-out: Log10TGI (converted)): > 100000 nM | GI50 (CCRF-CEM; [22]): 47.9 nM | CC50 (CCRF-CEM; [23]): > 100000 nM | TGI (CCRF-CEM; read-out: Log10TGI (converted)): > 100000 nM | Activity (Mus musculus [19]): Non-toxic | GI50 (HOP-62; [22]): 457 nM | CC50 (HOP-62; [23]): > 100000 nM | TGI (HOP-62; read-out: Log10TGI (converted)): > 100000 nM | IC50 (HFF): > 10000 nM | Activity (Mus musculus [20]): Non-toxic | Activity (Mus musculus [21]): Non-toxic
